From the RNAGym collection of RNA variant scans (doi:10.1038/nmeth.2970)

B1: NELF-E aptamer (parent)
chain: CCCAACGACUGCCGAGCGAGAUUACGCUUGAGCGCCCCACUGAGGAUGCCCACGGGCGAUUGGGGCACGG

Variants of: B1
Experiment: HiTS-RAP
Conditions: with NELF-E (Drosophila)
Summary of the method: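 Aptamer DNA templates carrying a T7 promoter and ter site were sequenced on an Illumina GAIIx flowcell, then transcribed in situ by T7 RNA polymerase and halted by GST-Tus (30 minutes, 37°C). Clusters were imaged after 30-minute room-temperature equilibration with NELF-E-mOrange at 0.064 to 1000 nM in HEPES binding buffer, and only the first binding curve was used. Intensities were normalised to sequencing intensity and averaged per sequence. Kd came from weighted Hill fits, keeping fits with variance below 1,000,000.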

Variant	Kd [nM]
CCCAACGACUGCCGAGCGGGAUUACACUUGAGCGCCCCACUGAGGAUGCCCACGGGCGAUUGGGGCACGG	4.12
CCCAACGACUGCCGAGCGUGAUUGCGCUUGAGCGCCCCACUGAGGAUGCCCACGGGCGAUUGGGGCACGG	5.61
CCCAACGACUGCCGAGCGCGAUUACGCUUGAGCGCCCCACUGAGGAUGCCCACGGGCGAUUGGGGCACGG	4.44
CCCAACGACUGCCGAGCGUGAUUACGCUUGAGCGCCCCACUGAGGAUGCCCACGGGCGAUUGGGGCACGG	5.02
CCCAACGACUGCCGAGCGGGAUUACGCUUGAGCGCCCCACUGAGGAUGCCCACGGGCGAUUGGGGCACGG	5.18
CCCAACGACUGCCGAGCGGGACUACGCUUGAGCGCCCCACUGAGGAUGCCCACGGGCGAUUGGGGCACGG	4.25
CCCAACGACUGCCGAGCGGGAGUACGCUUGAGCGCCCCACUGAGGAUGCCCACGGGCGAUUGGGGCACGG	5.7
CCCAACGACUGCCGAGCGGGAUUACGCUUGAGCGCCCCACUGAGGAUGCCCACGGGCGAUUGUGGCACGG	14.8
CCCAACGACUGCCGAGCGGGAUUACGCUUGAGCGCCCCACUGAGGAUGCCCACGGGCGAUUGAGGCACGG	19.1
CCCAACGACUGCCGAGCUAGAUUACGCUGGAGCGCCCCACUGAGGAUGCCCACGGGCGAUUGGGGCACGG	7.47
CCCAACGACUGCCGAGCUGGAUUACGCUUGAGCGCCCCACUGAGGAUGCCCACGGGCGAUUGGGGCACGG	6.31
CCCAACGACUGCCGAGCAAGAUGACGCUUGAGCGCCCCACUGAGGAUGCCCACGGGCGAUUGGGGCACGG	4.95
CCCAACGACUGCCGAGCGGGAUUACGCUUAAGCGCCCCACUGAGGAUGCCCACGGGCGAUUGGGGCACGG	4.57
CCCAACGACUGCCGAGCGGGAUUACGCUUGAGCGCCCCACUGAGGGUGCCCACGGGCGAUUGGGGCACGG	20.6
CCCAACGACUGCCGAGCGGGAUUUCGCUUGAGCGCCCCACUGAGGAUGCCCACGGGCGAUUGGGGCACGG	7.26
CCCAACGACUGCCGAGCGGGAUUGCGCUUGAGCGCCCCACUGAGGAUGCCCACGGGCGAUUGGGGCACGG	6.18
CCCAACGACUGCCGAGCGGAAUUACGCUUGAGCGCCCCACUGAGGAUGCCCACGGGCGAUUGGGGCACGG	6.4
CCCAACGACUGCCGAGCGGUAUUACGCUUGAGCGCCCCACUGAGGAUGCCCACGGGCGAUUGGGGCACGG	6.34
CCCAACGACUGCCGAGCGGGAUUACGCUUGAGUGCCCCACUGAGGAUGCCCACGGGCGAUUGGGGCACGG	7.36

Variant	Kd [nM]
CCCAACGACUGCCGAGCUAGAGUACGCUUGAGCGCCCCACUGAGGAUGCCCACGGGCGAUUGGGGCACGG	6.85
CCCAACGACUGCCGAGCGUGAUUACGCUUGAGCGCCCCACUGAGGAUGCCCUCGGGCGAUUGGGGCACGG	22.1
CCCAACGACUGCCGAGCGGGAUUACGCUUGAGCGCCCCACUGAGGAUGCCCACGGGCGAUUGGGGUACGG	5.18
CCCAACGACUGCCGAGCUAGAUUGCGCUUGAGCGCCCCACUGAGGAUGCCCACGGGCGAUUGGGGCACGG	5.98
CCCAACGACUGCCGAGCAAGAGUACGCUUGAGCGCCCCACUGAGGAUGCCCACGGGCGAUUGGGGCACGG	6
CCCAACGACUGCCGAGCGAAAGUACGCUUGAGCGCCCCACUGAGGAUGCCCACGGGCGAUUGGGGCACGG	5.27
CCCAACGACUGCCGAGCGGGAUUACGCUUGAGCGCCCCACUGAGGAUGCCCGCGGGCGAUUGGGGCACGG	5.06
CCCAACGACUGCCGAGCGGGAUUACGCUUGAGCGCCCCACUGAGGAUGCCCUCGGGCGAUUGGGGCACGG	19.5
CCCAACGACUGCCGAGCGGGAUUACGCUUGAGCGUCCCACUGAGGAUGCCCACGGGCGAUUGGGGCACGG	7.42
CCCAACGACUGCCGAGCGGGAUUACGCUUGAGCGCCCCACUGAGGAUGCCCACGAGCGAUUGGGGCACGG	7.92
CCCAACGACUGCCGAGCGGGAUUACGCUUGAGCGCCCCACUGAGGAUGCCCACGUGCGAUUGGGGCACGG	10.6
CCCAACGACUGCCGAGCGGGAUUACGCUUGAGCGCCCCACUGAGGAUGCCCACGGGCGGUUGGGGCACGG	36.8
CCCAACGACUGCCGAGCGGGAUUACGCUUGAGCGCCCCACCGAGGAUGCCCACGGGCGAUUGGGGCACGG	92.4
CCCAACGACUGCCGAGCGGGAUUACGCUUGAGCGCCCCACGGAGGAUGCCCACGGGCGAUUGGGGCACGG	6.27
CCCAACGACUGCCGAGCGGGAUUACGCUUGAGCGCCCCGCUGAGGAUGCCCACGGGCGAUUGGGGCACGG	9.35
CCCAACGACUGCCGAGCGGGAUUACGCUUGAGCGCCCCUCUGAGGAUGCCCACGGGCGAUUGGGGCACGG	31.1
CCCAACGACUGCCGAGUGAGAUUACGCUUGAGCGCCCCACGGAGGAUGCCCACGGGCGAUUGGGGCACGG	5.63
CCCAACGACUGCCGAGCGGGAUUACGCUUGAGCACCCCACUGAGGAUGCCCACGGGCGAUUGGGGCACGG	6.47
CCCAACGACUGCCGAGCGGGAUUACGCUUGAGCGCCCCACUGAGGAUGCCCAUGGGCGAUUGGGGCACGG	4.21
